Test results taken from ChEMBL document CHEMBL3994613, “Diaryltriazenes as antibacterial agents against methicillin resistant Staphylococcus aureus (MRSA) and Mycobacterium smegmatis” (Eur J Med Chem, 2017).
≈ marks a conversion by molar mass, not a printed value.

What was measured:
[1] = tested on: Mycolicibacterium smegmatis; assay: Antimycobacterial activity against Mycobacterium smegmatis MC2 155 after 3 days by broth macrodilution method; type: functional; details: str. MC2 155, 72 h
Staphylococcus aureus [2] = assay: Antibacterial activity against methicillin-resistant Staphylococcus aureus USA300 by broth microdilution method
[3] = Stability of the compound in organic solvent; type: physicochemical
[4] = Stability of the compound in water; type: physicochemical; details: buffer
[5] = Solubility of the compound in water; type: physicochemical; details: buffer
[6] = Stability of the compound in solid state; type: physicochemical
[7] = tested on: Mycolicibacterium smegmatis; assay: Antimycobacterial activity against Mycobacterium smegmatis MC2 155 after 94 to 98 hrs by microdilution method; type: functional; details: str. MC2 155
Outline: (§1)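 Microdilution in TSB broth. Inoculum from colonies grown 96 h on TSA, final 1×10^5 CFU/mL, aerobic 94–98 h at 37 °C, growth read on a plate reader, at least duplicate.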

Staphylococcus aureus [8] = assay: Induction of membrane integrity impairment in Staphylococcus aureus USA300 assessed as cells with intact membrane at 8 ug/ml measured after 30 mins by Baclight assay relative to control; type: functional
Outline: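 LIVE/DEAD BacLight fluorescence assay. Live cells in 0.85% NaCl at OD600 0.2 were exposed to compound in DMSO for 30 min at 37 °C. Dye was then added and incubated 15 min in the dark at room temperature. Fluorescence read at ex 485 nm, em 530/630 nm. Intact membrane % came from a live/dead (isopropanol-killed) standard curve, at least triplicate, mean±SD.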

Escherichia coli [9] = assay: Antibacterial activity against Escherichia coli DH10beta harboring pHuLUC3 after 18 to 20 hrs by microdilution method; type: functional
Outline: (§2)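 EUCAST broth microdilution in LB broth. Inoculum prepared by direct colony suspension from 20–24 h LB agar (E. coli DH10β) or 5% sheep blood BHI agar (MRSA USA300) growth. Final inoculum 2×10^4 CFU/mL, 18–20 h aerobic at 37 °C, growth read on a plate reader, at least duplicate.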

Staphylococcus aureus [10] = assay: Antibacterial activity against methicillin-resistant Staphylococcus aureus USA300 after 18 to 20 hrs by microdilution method; type: functional; outline: as §2
Staphylococcus aureus [11] = assay: Bactericidal activity against methicillin-resistant Staphylococcus aureus USA300 after 18 to 20 hrs by microdilution method; type: functional; outline: as §2
Saccharomyces cerevisiae = assay: Antibacterial activity against Saccharomyces cerevisiae after 18 to 20 hrs by microdilution method
Outline: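 Microdilution in YEP broth against wild-type yeast grown on YEP agar. Final inoculum 1×10^5 CFU/mL. Read after 18–20 h aerobic incubation at 30 °C on plate reader, at least one duplicate.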

[12] = tested on: Mycolicibacterium smegmatis; assay: Bactericidal activity against Mycobacterium smegmatis MC2 155 after 96 hrs by microdilution method; type: functional; details: str. MC2 155, 96 h; outline: as §1
Escherichia coli [13] = assay: Antibacterial activity against Escherichia coli D22 after 18 to 20 hrs by microdilution method; type: functional
Outline: (§3)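 Broth microdilution per EUCAST in LB broth. Inoculum from 20–24 h colonies by CLSI direct colony suspension (LB agar for E. coli), final 2×10^4 CFU/mL. Read after 18–20 h aerobic incubation at 37 °C on plate reader, at least one duplicate.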

Staphylococcus aureus [14] = assay: Induction of membrane integrity impairment in Staphylococcus aureus USA300 assessed as cells with intact membrane at 2 ug/ml measured after 30 mins by Baclight assay relative to control; type: functional
Outline: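 LIVE/DEAD BacLight fluorescence assay. Dye was then added and incubated 15 min in the dark at room temperature. Intact membrane % came from a live/dead (isopropanol-killed) standard curve, at least triplicate, mean±SD.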

Acinetobacter baumannii [15] = assay: Antibacterial activity against Acinetobacter baumannii ATCC 19606 after 18 to 20 hrs by broth microdilution method; type: functional; details: ATCC 19606 = CIP 70.34 = JCM 6841
Outline: (§4)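 Broth microdilution per EUCAST in TSB broth. Inoculum prepared by CLSI direct colony suspension from 20–24 h TSA colonies, final 3×10^4 CFU/mL. Aerobic incubation for 18–20 h at 37 °C, growth read on plate reader, at least one duplicate.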

Staphylococcus aureus [16] = assay: Antibacterial activity against methicillin-resistant Staphylococcus aureus 1653 after 18 to 20 hrs by broth microdilution method; type: functional
Outline: (§5)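 EUCAST broth microdilution in LB broth. Inoculum from 20–24 h colonies on 5% sheep blood BHI agar, final 3×10^4 CFU/mL, 18–20 h aerobic at 37 °C, plate reader, at least duplicate.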

Streptococcus pneumoniae [17] = assay: Antibacterial activity against Streptococcus pneumoniae R6 after 18 to 20 hrs by broth microdilution method; type: functional
Outline: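 Broth microdilution per EUCAST in BHI broth. Inoculum from colonies on BHI agar with 5% sheep blood, final 5×10^4 CFU/mL. Read after 18–20 h anaerobic incubation at 37 °C.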

Streptococcus pneumoniae [18] = assay: Bactericidal activity against Streptococcus pneumoniae R6 after 18 to 20 hrs by broth microdilution method; type: functional
Bacillus subtilis [19] = assay: Bactericidal activity against Bacillus subtilis ATCC 6051 after 18 to 20 hrs by broth microdilution method; type: functional
Klebsiella pneumoniae [20] = assay: Antibacterial activity against Klebsiella pneumoniae ATCC 700603 after 18 to 20 hrs by broth microdilution method; type: functional; outline: as §4
Acinetobacter baumannii [21] = assay: Antibacterial activity against Acinetobacter baumannii ATCC BAA-1605 after 18 to 20 hrs by broth microdilution method; type: functional; outline: as §4
Enterococcus faecalis = assay: Antibacterial activity against vancomycin resistant Enterococcus faecalis 501 after 18 to 20 hrs by broth microdilution method; type: functional
Outline: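 EUCAST microdilution in BHI broth. Inoculum from 20–24 h colonies on 5% sheep blood BHI agar, final 3×10^4 CFU/mL, 18–20 h aerobic at 37 °C, plate reader, at least duplicate.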

Escherichia coli [22] = assay: Bactericidal activity against Escherichia coli DH10beta harboring pHuLUC3 after 18 to 20 hrs by microdilution method; type: functional; outline: as §2
Staphylococcus aureus [23] = assay: Bactericidal activity against methicillin-resistant Staphylococcus aureus 1653 after 18 to 20 hrs by broth microdilution method; type: functional; outline: as §5
Escherichia coli [24] = assay: Antibacterial activity against N43 CGSC 5583 knock out Escherichia coli after 18 to 20 hrs by microdilution method; type: functional; outline: as §3
Bacillus subtilis [25] = assay: Antibacterial activity against Bacillus subtilis ATCC 6051 after 18 to 20 hrs by broth microdilution method; type: functional; outline: as §3
Klebsiella pneumoniae [26] = assay: Antibacterial activity against Klebsiella pneumoniae ATCC 13882 after 18 to 20 hrs by broth microdilution method; type: functional; outline: as §4
Pseudomonas aeruginosa = assay: Antibacterial activity against Pseudomonas aeruginosa PA0001 after 18 to 20 hrs by broth microdilution method; type: functional
Outline: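 EUCAST broth microdilution in LB broth. Inoculum from 20–24 h LB agar colonies (CLSI direct colony suspension), final 3×10^4 CFU/mL. Aerobic incubation 18–20 h at 37 °C, plate-reader read-out, at least one duplicate.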

| SMILES | MIC [1] [µg/mL] | MIC (Staphylococcus aureus [2]) [µg/mL] | Stability [3] | Stability [4] | solubility [5] | Stability [6] | MIC [7] [µg/mL] | MIC (Escherichia coli [9]) [µg/mL] | MIC (Staphylococcus aureus [10]) [µg/mL] | MBC (Staphylococcus aureus [11]) [µg/mL] | MIC (Saccharomyces cerevisiae) [µg/mL] | also measured |
| --- | --- | --- | --- | --- | --- | --- | --- | --- | --- | --- | --- | --- |
| Cc1onc(-c2ccccc2)c1C(=O)N[C@@H]1C(=O)N2[C@@H]1SC(C)(C)[C@@H]2C(=O)O [OXACILLIN] | 32 (≈ 79.7 µM) | 16 to 32 (≈ 39.9 to 79.7 µM) |  |  |  |  |  |  |  |  |  |  |
| CCN(CC)CC.O=[N+]([O-])c1ccc(/N=N/Nc2ccc([N+](=O)[O-])cc2C(F)(F)F)c(C(F)(F)F)c1 |  |  | Stable | Stable | Soluble | Stable |  |  |  |  |  |  |
| CN[C@H](CC(C)C)C(=O)N[C@H]1C(=O)N[C@@H](CC(N)=O)C(=O)N[C@H]2C(=O)N[C@H]3C(=O)N[C@H](C(=O)N[C@H](C(=O)O)c4cc(O)cc(O)c4-c4cc3ccc4O)[C@H](O)c3ccc(c(Cl)c3)Oc3cc2cc(c3O[C@@H]2O[C@H](CO)[C@@H](O)[C@H](O)[C@H]2O[C@H]2C[C@](C)(N)[C@H](O)[C@H](C)O2)Oc2ccc(cc2Cl)[C@H]1O [VANCOMYCIN] | 45 (≈ 31.1 µM) | 0.25 to 2 (≈ 0.173 to 1.38 µM) |  |  |  |  |  |  |  |  |  |  |
| CCOC(=O)/C=C/[N+](CC)(CC)CC.O=[N+]([O-])c1ccc(/N=N/[N-]c2ccc([N+](=O)[O-])cc2C(F)(F)F)c(C(F)(F)F)c1 |  |  | Stable | Stable | Soluble | Stable |  |  |  |  |  |  |
| O=[N+]([O-])c1ccc(/N=N/Nc2ccc([N+](=O)[O-])cc2Cl)c(Cl)c1 |  |  |  |  |  |  | > 128 | > 128 | 2 (≈ 5.62 µM) | 4 (≈ 11.2 µM) | > 128 | Activity (Staphylococcus aureus [8]): 64.6% |
| CC1(C)S[C@@H]2[C@H](NC(=O)C(C(=O)O)c3ccccc3)C(=O)N2[C@H]1C(=O)O (stereo partly specified) [CARBENICILLIN] | 512 (≈ 1350 µM) |  |  |  |  |  |  |  |  |  |  |  |
| O=C(c1ccccc1)N(/N=N/c1ccc([N+](=O)[O-])cc1C(F)(F)F)c1ccc([N+](=O)[O-])cc1C(F)(F)F |  |  | Stable | Stable | Soluble | Stable | 32 (≈ 60.7 µM) | ≥ 128 | 0.5 to 2 (≈ 0.948 to 3.79 µM) | 0.5 to 2 (≈ 0.948 to 3.79 µM) | > 128 | MBC [12]: > 128 µg/mL; MIC (Escherichia coli [13]): > 128 µg/mL; Cells with intact membrane (Staphylococcus aureus [14]): 95.8%; MIC (Acinetobacter baumannii [15]): > 128 µg/mL; MIC (Staphylococcus aureus [16]): 0.5 µg/mL (≈ 0.948 µM); MIC (Streptococcus pneumoniae [17]): 0.5 µg/mL (≈ 0.948 µM); MBC (Streptococcus pneumoniae [18]): 1 µg/mL (≈ 1.9 µM); MBC (Bacillus subtilis [19]): 16 µg/mL (≈ 30.3 µM); MIC (Klebsiella pneumoniae [20]): > 128 µg/mL; MIC (Acinetobacter baumannii [21]): > 128 µg/mL; MIC (Enterococcus faecalis): > 128 µg/mL; MBC (Escherichia coli [22]): > 128 µg/mL; MBC (Staphylococcus aureus [23]): 1 µg/mL (≈ 1.9 µM); MIC (Escherichia coli [24]): > 128 µg/mL; MIC (Bacillus subtilis [25]): 0.5 µg/mL (≈ 0.948 µM); MIC (Klebsiella pneumoniae [26]): > 128 µg/mL; MIC (Pseudomonas aeruginosa): > 128 µg/mL |
| O=C(c1ccccc1F)N(/N=N/c1ccc([N+](=O)[O-])cc1C(F)(F)F)c1ccc([N+](=O)[O-])cc1C(F)(F)F |  |  | Stable | Stable | Soluble | Stable | 16 (≈ 29.3 µM) | > 128 | 0.25 (≈ 0.458 µM) | 0.5 (≈ 0.917 µM) | > 128 | MBC [12]: 128 µg/mL (≈ 235 µM); MIC (Escherichia coli [13]): > 128 µg/mL; Cells with intact membrane (Staphylococcus aureus [14]): 103.8%; MIC (Acinetobacter baumannii [15]): > 128 µg/mL; MIC (Staphylococcus aureus [16]): 0.5 µg/mL (≈ 0.917 µM); MIC (Streptococcus pneumoniae [17]): 0.5 µg/mL (≈ 0.917 µM); MBC (Streptococcus pneumoniae [18]): 1 µg/mL (≈ 1.83 µM); MBC (Bacillus subtilis [19]): > 64 µg/mL; MIC (Klebsiella pneumoniae [20]): > 128 µg/mL; MIC (Acinetobacter baumannii [21]): > 128 µg/mL; MIC (Enterococcus faecalis): > 128 µg/mL; MBC (Staphylococcus aureus [23]): 4 µg/mL (≈ 7.34 µM); MIC (Escherichia coli [24]): > 128 µg/mL; MIC (Bacillus subtilis [25]): 2 µg/mL (≈ 3.67 µM); MIC (Klebsiella pneumoniae [26]): > 128 µg/mL; MIC (Pseudomonas aeruginosa): > 128 µg/mL |
| NC[C@H]1O[C@H](O[C@H]2[C@H](O)[C@@H](O[C@H]3O[C@H](CO)[C@@H](O)[C@H](N)[C@H]3O)[C@H](N)C[C@@H]2N)[C@H](N)C[C@@H]1O [TOBRAMYCIN] |  | 0.5 to 2 (≈ 1.07 to 4.28 µM) |  |  |  |  |  |  |  |  |  |  |
